Rows were chosen to be rich in hits. Some 2.7% of all compounds tested hit in one or more screens of this group.
RAM inhibit: blocks the yeast RAM network | S. cerevisiae dse1pr::URA3 reporter, 5-FOA growth OD615, 2 d; analog-sensitive cbk1-as2 kinase mutant strain | inhibition, % at 50 µM | actives 1.8% (n = 190,000) | AID 868;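 active = inhibition above a set limit, 3 SD over mean compound inhibition, cut at about 8.4% in these data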;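 note: inhibition rescues growth on 5-FOA so higher OD means more RAM inhibition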
sdo1 growth: sdo1-depleted yeast growth rescue; S. cerevisiae sdo1-depleted JHY4D growth rescue, OD600 30 h; hits give high values; pdr5 snq2 efflux-pump mutant strain; z-score at 10 µM; actives 0.21% (n = 140,000);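 active = z-score above 3 at both the 24 hr and the 30 hr optical density reads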
Yeast growth inh: yeast BB579 growth reduction in restrictive medium | S. cerevisiae BB579 growth, OD615, 48 h | inhibition, % at 10 µM | actives 0.51% (n = 140,000);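 active = inhibition above a set limit, 3 SD over the mean compound inhibition, cut at about 44% in these data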
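Assay system: S. cerevisiae DeaD strain BB579 yeast. Medium: CSMM-D restrictive synthetic medium containing dextrose (glucose). Times: 4 h cell preincubation, 48 h compound exposure, 30 °C humidified. Signal: OD615 turbidity measurement. Benchmarks: positive control amphotericin B 10 µg/mL.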
Yeast lifespan up: extends the lifespan of yeast; S. cerevisiae growth with nicotinamide, OD615; deaD strain in restrictive glucose medium; inhibition of the nicotinamide effect, % at 10 µM; actives 0.68% (n = 130,000); AID 775;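 active = inhibition above a set limit, placed 3 SD over the median of all compounds, cut at about 26% in these data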
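Measured by: optical density (absorbance) at 615 nm; System: modified budding yeast, DeaD strain; Medium: restrictive CSMM-D dextrose medium; Timing: 4 h preincubation then 48 h treatment at 30 °C.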
sdo1 rescue conf: SDO1-depleted yeast growth rescue confirmation. shares compounds with sdo1 growth. S. cerevisiae JHY4D (SDO1-depleted) growth rescue, OD600, 30 h; hits give high values; efflux-deficient strain, SNQ2 and PDR5 mutated. OD recovery (test concentration not listed). actives 44% (n = 440). AID 949;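 active = yeast growth recovered at 30 hours, either rising with dose fitted slope above 0.001 or with average optical density gain above 0.07, some results past the limit were not filed as active; inactive = growth falling with dose or no effect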
A number is an active result; n = inactive; x = no result shown.

SMILES	RAM inhibit	sdo1 growth	Yeast growth inh	Yeast lifespan up	sdo1 rescue conf
COc1cc(C)ccc1OCCOc1cc(C)ccc1Cl	n	n	n	n	x
COc1cc(C(=O)Nc2c(C)cc(C)cc2C)c(Br)c(OC)c1OC	n	x	x	x	x
CCOC(=O)c1cnn(Cc2ccccc2)c1N	n	6.14	n	x	n
COc1ccc(/C=C2\S/C(=N/S(=O)(=O)c3cccs3)NC2=O)cc1	n	x	x	x	x
COc1ccccc1S(=O)(=O)Cc1ccc(C(=O)N2CCOCC2)o1	n	3.19	n	n	n
Cc1ccc(-c2c[nH]c(=S)n2-c2ccccc2F)cc1	n	x	x	x	x
CCN(CC)S(=O)(=O)c1ccc(-c2nnc(SCC(=O)Nc3ccc(OC)c(OC)c3)o2)cc1	n	n	n	n	n
COc1ccccc1NC(=O)c1nn(-c2cccc(C(F)(F)F)c2)ccc1=O	n	7.24	n	n	n
Cc1ccc(-n2nc3c(c2NC(=O)c2ccc4c(c2)OCO4)CS(=O)C3)cc1 (stereo not given)	n	n	n	n	x
Cc1ccccc1/C=N/Nc1ccnc2cc(Cl)ccc12	n	n	n	n	x
CCOC(=O)c1sc(=S)n(-c2ccccc2)c1N	n	4.04	n	x	n
O=S(=O)(/C=C/c1ccccc1)Nc1cccc(S(=O)(=O)NC2=NCCC2)c1	n	x	x	x	x
Cc1cc(OC(=O)c2ccc(S(=O)(=O)N3CCOCC3)cc2)c([N+](=O)[O-])c(=O)[nH]1	n	x	x	x	x
CCOC(=O)n1c(=O)[nH]c2ccc(Br)cc21	n	x	x	x	x
NC(=S)Nn1c(-c2ccccc2)nc2ccccc2c1=O	n	11	n	n	n
O=S(=O)(c1ccc(Cl)c(NC(=S)Nc2cccc(O)c2)c1)N1CCOCC1	n	15.1	n	26.6	n
CNC(=O)c1ccc(OCc2ccccc2)c(OC)c1	n	n	n	n	x
COc1ccc(-c2nc3ccccc3o2)cc1NC(=O)c1ccc(Br)o1	n	n	n	n	0.0643
O=C(OCC(CO)OC(CO)n1ccc(=O)[nH]c1=O)c1ccccc1 (stereo not given)	n	7.69	n	n	n
CCC(CC)c1nnc(NC(=O)Cc2ccccc2[N+](=O)[O-])s1	n	x	x	x	x
Cc1ccc(SC(C)C(=O)N2CCC(C(N)=O)CC2)cc1 (stereo not given)	n	x	x	x	x
FC(F)(F)c1cccc(Cc2noc(CN3CCCC(CN4CCCC4)C3)n2)c1 (stereo not given)	n	x	x	x	x
CCCN(CCC)S(=O)(=O)c1ccc(Cl)c(OC)c1	n	x	x	x	x
CC(C)n1cc(CN2CCCC(CO)(Cc3cccc(Cl)c3)C2)cn1 (stereo not given)	n	x	x	x	x
Brc1ccccc1-c1nnc(CSc2nncn2-c2ccccc2)o1	n	n	n	n	x
SMILES	RAM inhibit	sdo1 growth	Yeast growth inh	Yeast lifespan up	sdo1 rescue conf
COc1ccc(NC(=O)CSc2nc(N3CCCCC3)nc(N3CCCCC3)n2)cc1	n	n	n	n	0.084
COc1ccc(OC)c(C2=NOC(C(=O)NCc3ccco3)C2)c1 (stereo not given)	n	7.63	n	n	n
CCOc1cc(/C=C2/C(=O)ON=C2C)ccc1OCc1ccccc1F	n	n	n	n	x
Cc1ccc(CO/N=C\Cc2snc(Sc3ncc(C(F)(F)F)cc3Cl)c2C#N)cc1	n	3.71	n	n	n
Oc1nc(Nc2cccc(Cl)c2)sc1/C=C1\C=Nc2ccccc21	n	n	n	n	x
Cc1cc(OCC(=O)Nc2ccncc2)ccc1[N+](=O)[O-]	n	x	x	x	x
O=C1CCCC(=O)N1c1ccc(Oc2ccc(Cl)cc2)cc1	n	n	n	n	x
O=c1nc2c(O)cccn2c2c1c(=O)[nH]c1ccccc12	n	n	n	n	x
O=C(CN1C(=O)C2C3C=CC(C4CC34)C2C1=O)Nc1cnc2ccccc2c1 (stereo not given)	n	x	x	x	x
CCCCC(=O)NNC(=S)NCc1ccccc1	n	x	x	x	x
O=C(COC(=O)CCC(=O)c1cccs1)NC(=O)c1ccc(OC(F)F)cc1	n	x	x	x	x
Cc1ccc(CNC(=O)c2ccc(-n3cccc3)cc2)cc1	n	x	x	x	x
Cc1cc(NC(=O)c2cccs2)ncc1NC(=O)c1cccc(F)c1	n	x	x	x	x
O=C(COC(=O)c1cc(-c2cccs2)nc2ccccc12)NCc1ccco1	n	n	n	n	x

Source: PubChem (several laboratories)
